Measured values: ChEMBL document CHEMBL1687941 (J Med Chem, 2011)

Tests used:
Plasmodium falciparum = experiment: Antimalarial activity against Plasmodium falciparum 3D7 infected-erythrocytes after 72 hrs by SYBR green fluorescence method; assay type: functional, organism-based; conditions: 3D7, 72 h
Outline: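 P. falciparum 3D7 grown in erythrocytes at 4% hematocrit in RPMI 1640 with 20 mM HEPES, 32 mM NaHCO3, 10% Albumax II. Serial dilutions added to phenol red-free culture at 0.5% starting parasitemia, in triplicate, for 72 h at 37 °C. Lysis buffer with saponin, Triton X and SYBR Green I then added for 1 h at room temperature. Fluorescence read as parasite growth, and IC50 derived.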

Aminopeptidase N = target: T1, Aminopeptidase N (Plasmodium falciparum FcB1/Columbia, UniProt O96935); experiment: Inhibition of Plasmodium falciparum recombinant M1-aminopeptidase expressed in Escherichia coli after 40 mins uisng fluorogenic substrate L-Leucyl-7-amido-40-methylcoumarin by fluorescence spectrophotometry
T1 sequence (O96935 whole entry): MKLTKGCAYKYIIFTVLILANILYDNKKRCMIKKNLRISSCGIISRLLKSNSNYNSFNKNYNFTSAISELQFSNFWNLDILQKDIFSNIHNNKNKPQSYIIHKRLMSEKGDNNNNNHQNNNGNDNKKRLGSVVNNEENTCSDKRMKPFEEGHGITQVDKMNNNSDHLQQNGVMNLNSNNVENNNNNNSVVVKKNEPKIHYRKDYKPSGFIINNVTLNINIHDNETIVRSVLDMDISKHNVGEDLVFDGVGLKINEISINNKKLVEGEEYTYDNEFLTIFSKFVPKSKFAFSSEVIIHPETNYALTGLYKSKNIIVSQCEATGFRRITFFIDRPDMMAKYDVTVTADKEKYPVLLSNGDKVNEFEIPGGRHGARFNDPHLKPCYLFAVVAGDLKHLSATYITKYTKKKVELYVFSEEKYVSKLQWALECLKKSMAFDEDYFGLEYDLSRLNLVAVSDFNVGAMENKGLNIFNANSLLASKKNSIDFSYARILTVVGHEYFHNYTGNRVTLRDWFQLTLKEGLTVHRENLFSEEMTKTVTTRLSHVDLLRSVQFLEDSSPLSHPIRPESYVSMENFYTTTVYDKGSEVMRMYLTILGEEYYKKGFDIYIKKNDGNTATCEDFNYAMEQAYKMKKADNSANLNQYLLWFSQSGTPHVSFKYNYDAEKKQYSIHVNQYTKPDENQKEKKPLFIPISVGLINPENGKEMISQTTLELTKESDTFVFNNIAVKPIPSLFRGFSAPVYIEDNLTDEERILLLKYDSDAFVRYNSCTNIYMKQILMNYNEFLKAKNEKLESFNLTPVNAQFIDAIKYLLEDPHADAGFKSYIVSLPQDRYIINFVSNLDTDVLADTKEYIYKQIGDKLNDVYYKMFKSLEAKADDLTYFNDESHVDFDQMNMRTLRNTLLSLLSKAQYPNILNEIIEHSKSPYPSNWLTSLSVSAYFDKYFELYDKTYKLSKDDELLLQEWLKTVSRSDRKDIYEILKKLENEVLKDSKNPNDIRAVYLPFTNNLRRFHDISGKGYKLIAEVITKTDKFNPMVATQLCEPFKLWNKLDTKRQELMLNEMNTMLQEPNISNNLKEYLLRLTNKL
Outline: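 Recombinant PfA-M1 expressed in E. coli, 0.9 nM, in 50 mM HEPES pH 7.5, 100 mM NaCl, 0.1% Triton X-100. Ki by Dixon plots (1/rate vs [I]) and secondary plots vs 1/[S]. Competitive mode checked with a/v vs i plots.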

| SMILES | IC50 (Plasmodium falciparum) | Ki (Aminopeptidase N) | Ki (Aminopeptidase N; read-out: Ki) |
| --- | --- | --- | --- |
| CC(C)C[C@H](NC(=O)[C@@H](O)[C@H](N)Cc1ccc(-c2ccccc2)cc1)C(=O)O | > 50 µM | Not Active |  |
| CC(C)C[C@H](NC(=O)[C@@H](O)[C@H](N)Cc1ccc2ccccc2c1)C(=O)O | > 50 µM |  | 3 µM |
| N[C@H](Cc1ccccc1)[C@H](O)C(=O)N[C@@H](CCCCNC(=O)OCc1ccccc1)C(=O)O |  |  | 1.45 µM |
| CCCC[C@H](NC(=O)[C@@H](O)[C@H](N)Cc1ccccc1)C(=O)O |  |  | 0.9 µM |
| CCCC[C@@H](N)[C@H](O)C(=O)N[C@@H](CC(C)C)C(=O)O | > 50 µM |  | 5.3 µM |
| CC(C)C[C@H](NC(=O)[C@@H](O)[C@H](N)CC(C)C)C(=O)O | > 50 µM | Not Active |  |
| CC(C)C[C@H](NC(=O)[C@@H](O)[C@H](N)C(c1ccccc1)c1ccccc1)C(=O)O | > 50 µM | Not Active |  |

Second part, led by results:

| IC50 (Plasmodium falciparum) | Ki (Aminopeptidase N) | SMILES | Ki (Aminopeptidase N; read-out: Ki) |
| --- | --- | --- | --- |
| 3.2 µM |  | CC(C)C[C@H](NC(=O)[C@@H](O)[C@H](N)Cc1ccccc1)C(=O)O [UBENIMEX] |  |
| 6.4 µM |  | COc1ccc(C[C@@H](N)[C@H](O)C(=O)N[C@@H](CC(C)C)C(=O)O)cc1 |  |
| 29 µM |  | CC(C)C[C@H](NC(=O)[C@@H](O)[C@H](N)Cc1ccc(OCc2ccccc2)cc1)C(=O)O |  |
